Bioassay records: PubChem BioAssay, several laboratories
Only some compounds are listed: those with a hit (about 3.5% of all), similar ones and a draw of the others.
NF-kB expr up: compounds increasing NF-kB expression in human neuronal cells; NF-kB reporter expression; hits give high values; fold change at 12.5 µM; 190,000 tested, 1.6% active; AID 1239; in the data active = fold change above about 3.3
FLuc inhib CS: counter-screen for luciferase assay inhibitors: firefly luciferase inhibition | P08659 | ATPLite firefly luciferase biochemical luminescence, 10 min | inhibition, % at 10 µM | 200,000 tested, 1.5% active | AID 1006;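 active = inhibition above about 50% when tested at 10 µM, limit read from the data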
Target sequence (P08659 whole entry, looked up): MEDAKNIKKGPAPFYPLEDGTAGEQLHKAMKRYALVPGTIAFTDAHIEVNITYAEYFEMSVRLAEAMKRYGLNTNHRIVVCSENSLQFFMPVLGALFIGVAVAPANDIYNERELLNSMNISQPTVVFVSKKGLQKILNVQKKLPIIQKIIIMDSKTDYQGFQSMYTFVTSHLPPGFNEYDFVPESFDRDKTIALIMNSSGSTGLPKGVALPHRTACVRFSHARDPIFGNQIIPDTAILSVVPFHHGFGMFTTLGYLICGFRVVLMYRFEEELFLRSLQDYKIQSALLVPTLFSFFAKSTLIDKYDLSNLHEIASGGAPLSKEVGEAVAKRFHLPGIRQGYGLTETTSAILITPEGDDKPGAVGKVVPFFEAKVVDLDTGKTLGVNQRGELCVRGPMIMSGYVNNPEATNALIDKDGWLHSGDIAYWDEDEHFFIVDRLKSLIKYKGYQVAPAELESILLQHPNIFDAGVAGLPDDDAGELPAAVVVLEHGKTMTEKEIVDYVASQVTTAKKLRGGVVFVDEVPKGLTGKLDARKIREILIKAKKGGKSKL
FLuc act counter: affects firefly luciferase, flagging false hits in luciferase stimulation screens | 200,000 tested, under 10 active | ATPlite luciferase biochemical, luminescence, 10 min; 0 = ATP-free wells, 1 = DMSO control | activation factor at 10 µM | P08659;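 active = luciferase activation factor, scaled between plate controls, of at least 2 with compound at 10 µM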
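Material: Luciferase/luciferin reagent mix; Doses: test compounds dosed from 2 mM stocks in 100% DMSO; Schedule: 10 min incubation after luciferase reagent addition, room temperature; Measured by: luminescence from luciferase reaction; Read-out: luminescence gain marking luciferase activators.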
APP 5'UTR act: APP 5'UTR luciferase reporter activation | activation, % at 2 µM | 190,000 tested, 1% active | SH-SY5Y APP 5'UTR luciferase reporter, luminescence; zero percent = DMSO vehicle wells;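 active = activation above a set limit, based on mean plus 3 SD of controls, cut at about 140% in these data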
Pf gamet viab: kills late stage P. falciparum gametocytes; P. falciparum stage V gametocytes, ATP luminescence, 24 h; inhibition, % at 10.9 µM; 150,000 tested, 0.065% active; AID 743093;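 active = inhibition above the mean plus 3 SD of compounds within the control limits, set per campaign, cut at about 38% in these data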;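 note: 0% = DMSO wells and 100% = medium only without gametocytes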
STAT1 act: STAT1 signaling activation; 200,000 tested, 2.6% active; NIH 3T3 STAT1-luciferase reporter, IFN-gamma, luminescence; 100% = IFN-gamma alone, no compound; activation (% of control), % at 5.5 µM;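 active = activation above the screen-wide mean activation plus 3 SD, cut at about 130% in these data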;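 note: raw ratio to IFN-gamma control signal so 100% means no change and 0% no light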
Starred values were filed as active, the others as inactive; . = no result given.

SMILES	NF-kB expr up	FLuc inhib CS	FLuc act counter	APP 5'UTR act	Pf gamet viab	STAT1 act
Nc1ccc(C(=O)Nc2ccccc2C(=O)O)cc1	1.1	54*	0.5	7	-9	98
O=C(Nc1ccc(NC(=O)C2CC2)nc1)c1cnccn1	1.3	10	0.9	-3	.	106
CCOC(=O)c1c(NC(=O)CSc2nnnn2C)sc(CC)c1C	1.3	-5	1	12	.	99
Cc1nn(Cc2ccccc2)c(Cl)c1C(=O)OCC(=O)NC(=O)NC12CC3CC(CC(C3)C1)C2	1	-3	1	16	-6	97
Cc1ccc(N/C=C/C(=O)c2cccs2)cc1C	6.6*	94*	0.1	170*	7	50
COc1ccc(NC(=S)Nc2cc(C)ccn2)c(OC)c1	2.4	23	0.8	.	.	145*
c1ccc2c(c1)ccc1nnnn12	.	.	.	.	-9	.
COc1ccc(/C=C/C(=O)c2ccc(O)cc2)cc1CN1CCOCC1	3.7*	-5	1.1	18	-14	98
Clc1ccc(-c2nnc(CCc3ccccc3)o2)c(Cl)c1	2.5	8	0.9	62	.	137*
Cc1cc(/C=N/NC(N)=S)c(C)n1-c1ccc(Cl)c(Cl)c1	7.8*	-4	1	-6	-5	114
CCOc1ccccc1NC(=O)CSc1nccn1-c1ccccc1	0.82	-2	1	5	2	103
CN1CCN(C(=O)C(C(=O)c2ccc(F)cc2)n2ccccc2=O)CC1 (centres undefined)	1	-6	1.1	-16	-57	102
c1ccc(-c2cnc(-c3cccnc3)o2)cc1	1.6	14	0.9	37	18	135*
O=C(O/N=C/c1ccc(Br)cc1)c1ccc(F)cc1	.	.	.	.	14	.
CC1CCc2sc(C(=O)NCc3ccc(F)cc3)cc2C1 (centres undefined)	1.2	0	1	-1	18	103
O=C(Cc1ccccc1)Nc1nc2ccccc2s1	7.1*	-1	1	54	.	125
Cc1ccc(NC(=O)CS(=O)CC(=O)N(C(C)C(=O)NC2CCCCC2)C(C)(C)C)cc1 (centres undefined)	1.3	-2	1	-16	4	96
CCOC(=O)CCCc1ccc(/C(C)=N/NC(N)=S)cc1	.	.	.	.	-17	.
COc1ccc(/C=C/C(=O)Nc2cc(=O)n(C)c(=O)n2C)cc1	1.1	43	0.6	14	-1	98
Cc1nnc(SCC(=O)NCc2ccc3c(c2)OCO3)n1C	1.2	-9	1.1	1	-10	92
CC(C)c1ccc(/C=N/N2CCCCC2)cc1	1.3	66*	0.3	102	-23	121
Cc1cc(C(=O)CN2C(=O)c3cccc(N)c3C2=O)c(C)n1Cc1cccs1	2.8	49	0.5	.	7	147*
COn1c(-c2ccccc2)nc2ccc(Cl)cc21	2	20	0.8	.	-4	124
Cc1ccc(-c2nn(-c3ccccc3)cc2CO)o1	3.8*	26	0.7	98	.	148*
CCOC(=O)c1ccc(NC(=O)/C=C/c2cccs2)cc1	2.3	10	0.9	64	0	143*
SMILES	NF-kB expr up	FLuc inhib CS	FLuc act counter	APP 5'UTR act	Pf gamet viab	STAT1 act
CC(=O)N(c1c(C)n(C)n(-c2ccccc2)c1=O)C1(C(=O)NC2CCCCC2)CCCCC1	1.1	-3	1	-8	.	104
C/C(=N\NC(=O)c1cc(-c2ccco2)nc2ccccc12)c1cccnc1	1.1	53*	0.5	14	4	96
O=C(CCc1nnc(CCCc2ccccc2)o1)NCCCC1CCCC1	2.5	-2	1	37	16	127
CCN(CC)S(=O)(=O)c1cc(NC(=O)Cn2ncc(Cl)c(Cl)c2=O)ccc1C	.	.	.	.	2	.
CCOc1ccc2nc(NS(=O)(=O)c3cccs3)sc2c1	.	.	.	.	18	.
O=c1nc(N2CCCC2)nc(N2CCCC2)[nH]1	.	.	.	.	-9	.
Cc1ccc(NC(=S)Nc2ccc(-c3nnc4n3CCCCC4)cc2)cc1C	.	.	.	.	17	.
Cc1cc(C2=NNC(=NC3CC3)SC2)c(C)n1-c1ccccc1F	0.18	96*	0	-70	-2	21
O=C(/C=C\c1ccccc1[N+](=O)[O-])Nc1ccccc1	1.4	12	0.9	73	2	135*
COc1ccc(S(=O)(=O)Nc2cccc3c2O[C@H](CN(C)S(=O)(=O)c2ccccc2)[C@@H](C)CN([C@H](C)CO)C3=O)cc1	.	.	.	.	-4	.
O=C1c2cccc3cccc(c23)C(=O)N1OS(=O)(=O)c1ccccc1	3	59*	0.4	7	.	111
Cn1c(/N=C/c2cccs2)nc2ccccc21	0.59	74*	0.3	-2	.	99
CC(=O)Nc1ccc(C(=O)OCCC(C)C)cc1	1.4	-2	1	6	-5	129*
CC(OC(=O)c1cccs1)C(=O)NCC1CCCO1 (centres undefined)	1.5	-3	1	-14	.	103
CCN1/C(=C/C=C/c2oc3ccc(-c4ccccc4)cc3[n+]2CC)Oc2ccc(-c3ccccc3)cc21	0.29	-2	1	-74	0	44
Cc1nn(C)c(C)c1CNC(=O)Nc1cccc(Cl)c1	4.6*	17	0.8	32	.	124
CC(C)(CNC(=O)c1cccs1)CNC(=O)c1cccs1	0.85	-2	1	18	.	94
CC(/C=N\NC(=O)c1cc(C)oc1C)=C\c1ccccc1	1.5	76*	0.2	33	4	125
O=C(c1ccccc1)c1cc(Cl)ccc1N1C(=O)C=CC1=O	0.93	58*	0.4	-80	-48	74
Cc1cc(C)c(C(=O)CSc2nnc(N)s2)cc1C	.	.	.	.	1	.
CCC(=O)Nc1ccc(NC(=O)c2ccccn2)cn1	0.63	42	0.6	85	25	130*
CCn1c(C)nc2cc(C(=O)N/N=C(\C)c3ccccc3O)ccc21	1.4	17	0.8	56	8	137*
COc1ccc(/C(N)=N/OC(=O)c2cccc([N+](=O)[O-])c2)cc1OC	1.3	-9	1.1	.	-1	100
Cc1ccc(NC(=O)c2ccc3c(c2)OCCO3)cc1	4.1*	89*	0.1	145*	.	94
CCOC(=O)C1CC(c2ccc(Cl)cc2)=NNC1=O (centres undefined)	1.2	-1	1	-17	-16	103
SMILES	NF-kB expr up	FLuc inhib CS	FLuc act counter	APP 5'UTR act	Pf gamet viab	STAT1 act
CSCCC(=O)N1CCCC(N(C)CCc2ccccc2)C1 (centres undefined)	.	.	.	.	-12	.
COc1cccc(=O)c2c(C)n(C)c(C)c12	1.3	0	1	10	39*	94
CCOC(=O)c1nn(-c2ccc(Br)cc2)cc1C(=O)c1cccc2ccccc12	6.4*	-1	1	7	10	111
COc1ccc(-c2nsc3c(N4CCCCC4)ncnc23)cc1	0.66	89*	0.1	98	11	78
CCN(CC)S(=O)(=O)c1ccc(C)c(NC(=O)/C=C/c2cccs2)c1	0.74	-4	1	17	1	95
O=C(Nc1ccccc1)c1ccc(-c2ccc(F)cc2)s1	2.2	16	0.8	75	10	143*
